In PubChem BioAssay AID688 (PCMD, 2007) one finds growth inhibition and inhibition data, which are given here for 57 compounds.

Hit rate of the full screen: of about 27,000 compounds, about 250 (0.93%) were called active.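 The calls were made as follows: active = mutant luminescence inhibited past about 50% while wild type luminescence and mutant growth stay under set limits (limit read from the data); inconclusive = mutant versus wild type luminescence inhibition gap past a set limit; inactive = the rest.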 Many of the other results were omitted from the sample, so actives are more common in it than they were.

The test is described as follows: GCN4-lacZ reporter reduction in eIF2B-epsilon mutant yeast, primary screen, S. cerevisiae, eIF2B-epsilon R284H, Beta-Glo luminescence (AID 688). To be noted: growth inhibition: measured here: mutant yeast growth, toxicity, concentration not given here; inhibition: stronger effect = higher value, screened at 25 µM (by protocol). Summed up:
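Assay system: yeast eIF2B-epsilon R284H mutant carrying GCN4–beta-galactosidase fusion / Buffer or medium: YPD / Incubation: 16 h growth with compound at 30 °C, 90 min Beta-Glo step / Detection: Beta-Glo luminescence after Z-buffer lysis, growth by 595 nm absorbance / Read-out: % inhibition of reporter signal and growth versus controls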
Regarding `CCCSC1=C(C#N)C(c2ccccc2C)C(C(=O)OC)C(=O)N1` (centres undefined), the growth inhibition was 12% and the inhibition is -22.6% (inactive).
With `CCCc1nc2c3cnn(-c4cccc(Cl)c4)c3ncn2n1`, the inhibition is 17.9% (inactive).
Turning to `CCCCCCc1cc2cc(-c3nnc(-c4cccc(OC)c4)o3)c(=O)oc2cc1O`, the inhibition is -37.6% (inactive).
As to `CCOc1ccc(S(=O)(=O)NCC2CCCO2)cc1` (centres undefined), the growth inhibition was 5.88% and the inhibition was 10.3% (inactive).
For `N=c1c2c3c(sc2ncn1CCCN1CCOCC1)CCCCC3` the same measures were 3.7% and 23% (inactive).
For `CCCc1nc(-c2ccccc2O)n(-c2ccccc2)n1` the same measures were 25.8% and 52.9% (active).
For `Cc1cc(C)n(-c2c(F)c(F)c(COC(=O)c3ccccc3)c(F)c2F)n1` the same measures were 23% and 20.8% (inactive).
As to `CCN(CC(=O)Nc1ccccc1OC)C(=O)Cn1cnc2ccccc2c1=O`, the growth inhibition was -14.3% and the inhibition is 6.69% (inactive).
For `Cc1ccc(N2C(=O)CC(Sc3ncn[nH]3)C2=O)cc1` (centres undefined) the same measures were 23.8% and -7.91% (inactive).
In the same order, the values of `COc1ccc(C2N=C(N)N=C(N)N2c2ccccc2)cc1OC` (centres undefined) are -25% and -6.05% (inactive).
Regarding `CCCNC(=O)NCc1ccc(N2CCCC2=O)cc1`, the growth inhibition is 12.5% and the inhibition was 10.8% (inactive).
For `Cn1c(Cc2cccc3ccccc23)nnc1SCC(=O)N1CCN(c2cccc(Cl)c2)CC1` the same measures were 2.78% and 15.8% (inactive).
With `N#CCSc1nc2c(c(=O)n1Cc1ccccc1)C1(CCCC1)Cc1ccccc1-2`, the inhibition was 9.23% (inactive).
Still for that read-out and setting: to `CCOCCn1c(C(C)C)nc2ccccc21` belongs -14.4% (inactive).
In the case of `CCCCNS(=O)(=O)c1ccc(S(=O)(=O)n2cnc3ccccc32)cc1`, the growth inhibition came to -31.6% and the inhibition was -22.7% (inactive).
For `Cc1ccc(C2(C(F)(F)F)N=C3Sc4cc(C)cc(C)c4N3C(=O)N2)cc1` (centres undefined), the growth inhibition came out at -4.76% and the inhibition is 31.4% (inactive).
Take `Cc1ccc(-n2c(SCC(=O)Nc3ccc4c(c3)OCO4)nnc2-c2ccccn2)cc1`: the growth inhibition was found to be -2.78% and the inhibition is -3.69% (inactive).
In the same order, the values of `Cc1cccc(NC(=O)C2CC(=O)OC23CCCC3)c1` (centres undefined) are 11.5% and -11.9% (inactive).
In the same order, the values of `Cc1ccc(-c2nnn(CC(=O)N(CCO)C(C(=O)NC(C)(C)C)c3ccncc3)n2)cc1` (centres undefined) are 14.8% and 23.7% (inactive).
For `Cc1cc(-n2nc(C)cc2C)n2nc(C)c(-c3ccccc3)c2n1` the same measures were -28.6% and -42.8% (inactive).
As for `CCN(CC)CCCN1C(=O)C(=O)/C(=C(/O)c2c(C)nc3ccccn23)C1c1ccc(C)o1` (centres undefined), the growth inhibition was found to be 3.45% and the inhibition was 7.68% (inactive).
In the same order, the values of `CC(C)C(=O)Nc1nnc(Sc2ccc(N(C)C)cc2)s1` are -33.3% and -11.6% (inactive).
In the case of `O=C(c1cc2sccc2n1Cc1ccc(F)cc1)N1CCc2ccccc21`, the growth inhibition is 13.5% and the inhibition is 26.8% (inactive).
On to `C=CCNC(=O)c1cc2nc(C3CC3)cc(C(F)F)n2n1`, for which the inhibition is 12.7% (inactive).
Consider `O=C(Cc1ccccc1)Nc1c(C(=O)N2CCCCCC2)cnn1-c1ccccc1`, for which the growth inhibition came to 8.33% and the inhibition was -14.8% (inactive).
Take `Cc1ccc(S(=O)(=O)c2nc(NCCCn3ccnc3)sc2Cl)cc1`: the growth inhibition was 15.9% and the inhibition was 26% (inactive).
For `Cc1nc2cc(NC(=O)NCc3ccccc3)ccc2o1`, the growth inhibition is -9.52% and the inhibition was -14.4% (inactive).
As for `O=C(c1ccc2c(c1)OCO2)N1CCN(C(=O)c2ccco2)CC1`, the growth inhibition came out at 16.7% and the inhibition is 35.7% (inactive).
For `Cc1ccc(NC(=O)N2CCC(O)(c3cccnc3)CC2)cc1` the same measures were 12.8% and 17.2% (inactive).
For the compound `O=C1c2ccncc2C(=O)N1C1CCCCC1`, the growth inhibition is 8.93% and the inhibition was 68.7% (active).
For `Cc1cc(=O)oc(C)c1C(=O)Nc1cnc2ccccc2c1` the same measures were -3.7% and 17.1% (inactive).
For `Cc1ccc(S(=O)(=O)NCC(C)NS(C)(=O)=O)cc1` (centres undefined) the same measures were 1.47% and -24.4% (inactive).
In the same order, the values of `CCOc1ccc(NC(=O)CN2CCN(CC(=O)Nc3ccc(OC)cc3)CC2)cc1` are 9.09% and -13.6% (inactive).
As to `c1ccc(CCc2nc(-c3ccncc3)no2)cc1`, the growth inhibition stood at 15.2% and the inhibition is 50.4% (active).
`Cc1c(Nc2nc3ccccc3nc2NS(=O)(=O)c2cccs2)c(=O)n(-c2ccccc2)n1C`: the growth inhibition was determined as 5% and the inhibition is -33.1% (inactive).
For `Cc1sc2nc(SCC(N)=O)n(C)c(=O)c2c1C` the same measures were 6.45% and 20.9% (inactive).
For `O=C(NC(C(=O)NCCN1CCOCC1)C12CC3CC(CC(C3)C1)C2)C1CCCCC1` (centres undefined) the same measures were 28.1% and 15.3% (inactive).
For `CCOc1ccc(C(=O)NC(C(=O)NCc2ccccn2)C(C)C)cc1` (centres undefined) the same measures were -4.76% and -9.95% (inactive).
On to `CCNc1nc(N)nc(Oc2ccc(OCC)nn2)n1`, for which the growth inhibition was found to be -12.5% and the inhibition is 31.6% (inactive).
In the same order, the values of `COc1ccc(NC(=O)Nc2ccc3nc(C)c(C)nc3c2)cc1` are -13.5% and -3.08% (inactive).
Take `O=C(O)CSc1nccn1-c1cccc(Cl)c1`: the growth inhibition is -14.3% and the inhibition is -8.74% (inactive).
As for `O=C(CSc1nnc(-c2ccccn2)n1-c1ccccc1)Nc1ccc2c(c1)OCO2`, the growth inhibition was -57.1% and the inhibition is 55.6% (active).
With `COc1ccc(C(C#N)N2N=C(C)CC2(C)C)cc1` (centres undefined), the growth inhibition is 4.76% and the inhibition was -5.47% (inactive).
In the same order, the values of `O=C(Nc1ccc(S(=O)(=O)N2CCCC2)cc1Cl)C1=COCCO1` are -13.8% and 17.1% (inactive).
For `COc1ccc(CNC(=O)CCn2cccc2)cc1` the same measures were 33.3% and 18.8% (inactive).
For `Cc1cccc(N2C(=O)c3cccnc3C2=O)c1` the same measures were -42.9% and 27.9% (inactive).
On to `COc1ccc(S(=O)(=O)N2CCCC(C(=O)N3CCN(C)CC3)C2)cc1C` (centres undefined), for which the growth inhibition stood at 6.9% and the inhibition is -4.21% (inactive).
As for `CN(Cc1nc2ccccc2c(=O)[nH]1)Cc1cc(=O)oc2ccc3ccccc3c12`, the growth inhibition was found to be 9.38% and the inhibition was 16.8% (inactive).
As to `Cc1nn(C(C)CC(=O)O)c(C)c1C` (centres undefined), the inhibition was 18.6% (inactive).
Same read-out and setting: to `O=C(CSc1nnnn1-c1ccccc1)NCc1ccco1` belongs -70.2% (inactive).
For `Cc1ccc(-n2c(SCC(=O)Nc3ccc4c(c3)OCO4)nnc2-c2ccoc2C)cc1`, the inhibition was -19.2% (inactive).
As for `O=C(c1cccc2ccccc12)N1CCN(c2ccccc2F)CC1`, the growth inhibition was 10.7% and the inhibition is 8.17% (inactive).
Turning to `O=C(CSc1nnc(-c2cccnc2)n1CCc1ccccc1)NCc1ccccc1`, the inhibition was -28.6% (inactive).
In the case of `COC(=O)C1=C(C)Nc2ncnn2C1c1cccnc1` (centres undefined), the growth inhibition is 10% and the inhibition was 1.7% (inactive).
On to `Cc1cc(C)n(C(=O)CCNC(=O)c2ccccc2Cl)n1`, for which the inhibition was -0.54% (inactive).
In the case of `CC(C)COC(=O)c1ccc(NC(=O)C2C3C=CC(C3)C2C(=O)O)cc1` (centres undefined), the growth inhibition was 20.7% and the inhibition is 15.8% (inactive).
For `CC1(C)CC(=O)C=C(NCCN2CCNCC2)C1` the same measures were 9.46% and 32.9% (inactive).

In general, inhibition refers to the change of the read-out against control, counted positive when it falls.
